Screens deposited in PubChem BioAssay by several laboratories.
A selection: hits, their analogues and other compounds. The true share with any hit is near 7.4%.
Jurkat tox 60K = reduces viability or proliferation of Jurkat cells. actives 1.2% (n = 56,000). inhibition, % at 4 µM. Jurkat E6.1 viability, ATP luminescence, 48 h. AID 463;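 active = inhibition above the mean inhibition of all tested compounds plus 3 SD, cut at about 28% in these data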
JNK3 inh = JNK3 (human) kinase inhibition; P53779; purified JNK3 kinase activity, HTS; inhibition, % at 8 µM; actives 0.61% (n = 60,000); AID 746; in the data active = inhibition above about 17%
S1P3 ag = S1P3 (human) receptor agonism. Q99500. S1P3 NFAT-BLA reporter cells, FRET ratio; relative to 1 µM S1P, basal subtracted. activation, % at 4.5 µM. actives 0.1% (n = 60,000). AID 373;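 active = activation above the screen-wide mean plus 3 SD, cut at about 4.5% in these data, passing the limit was not always enough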
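Measure – % activation relative to 1 µM S1P (100%), per plate · System – stable CHO line with human S1P3, Gα16, NFAT-BLA reporter · Timing – cells plated overnight, compound 4 h 37 °C, substrate 2 h RT · Technique – fluorescent BLA substrate, ex 405 nm, em 460/535 nm ratio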
S1P1 ag pot = agonists and agonism potentiators of human S1P1 receptor | P21453 | S1P1 CRE-bla cells, forskolin, beta-lactamase FRET, potentiator mode; S1P1 agonist co-added at EC20, 2 nM; 100% = saturating reference agonist, 0% = basal | actives 0.57% (n = 56,000) | AID 449 | activation, % at 9.5 µM;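 active = activation above a cutoff set at the mean activation of all tested compounds plus 3 SD, cut at about 54% in these data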;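 also: forskolin at 4 µM as EC80 and the EC20 agonist is SEW2871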
Target sequence (P21453 whole entry, looked up): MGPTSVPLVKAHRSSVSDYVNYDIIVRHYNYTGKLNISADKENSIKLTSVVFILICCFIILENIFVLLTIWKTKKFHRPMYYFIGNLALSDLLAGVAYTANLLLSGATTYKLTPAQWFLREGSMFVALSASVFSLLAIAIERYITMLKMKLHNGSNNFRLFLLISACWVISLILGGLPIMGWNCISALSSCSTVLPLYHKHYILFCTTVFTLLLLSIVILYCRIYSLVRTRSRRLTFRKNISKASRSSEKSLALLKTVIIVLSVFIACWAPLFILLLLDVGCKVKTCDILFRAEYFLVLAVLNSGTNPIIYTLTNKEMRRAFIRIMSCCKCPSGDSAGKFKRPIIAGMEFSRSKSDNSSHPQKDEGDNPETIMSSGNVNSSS
M1 agonist = M1 muscarinic receptor agonism; CHO-M1 cells, Fluo-4 calcium fluorescence, agonist mode; active compounds read high; actives 3% (n = 64,000); B-score at 10 µM;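 active = fluorescence rise, raw or as B-score row- and column-corrected plate score, outside the 99.7% band of its plate's samples, either direction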
M1 antag = antagonists of rat M1 muscarinic receptor; CHO-M1 cells, Fluo-4 calcium, ACh EC80 antagonist mode; active compounds read low; B-score at 10 µM; actives 3.4% (n = 64,000);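 active = calcium fluorescence response, raw or row-and-column corrected B-score, differing from the plate sample mean either way at a set confidence level, mostly lower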
M1 antag confirm = confirmation of rat M1 muscarinic receptor antagonists; shares compounds with M1 antag; CHO-M1 cells, Fluo-4 calcium, ACh EC80 antagonism; active compounds read low; calcium response (max-min fluorescence) at 10 µM; actives 43% (n = 1,700); AID 677;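 active = calcium response below the same-plate mean of wells given acetylcholine alone at its 80%-effect dose, minus 3 SD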
mGluR4 antag = mGluR4 (human) activity, M1 antagonist secondary assay | actives 0.9% (n = 1,700) | shares compounds with M1 antag | fluorescence response (max-min) at 10 µM | CHO-mGluR4 calcium flux, Fluo-4 fluorescence, glutamate EC80; active compounds read low;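 active = fluorescence response below the plate's average for near-maximal glutamate wells, less 3 SD of those wells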;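 also: raw unnormalized fluorescence span taken in the window right after glutamate addition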
A number is an active result; . = inactive; / = no result shown.

SMILES | Jurkat tox 60K | JNK3 inh | S1P3 ag | S1P1 ag pot | M1 agonist | M1 antag | M1 antag confirm | mGluR4 antag
CN(C)c1ccc(CN2CC=C(c3ccc(F)cc3)CC2)cc1 | . | . | . | . | . | -5.7 | 469 | .
CN(C)CCc1nc2ccccc2c(=O)n1-c1ccccc1 | . | . | . | . | . | -6.2 | . | .
C=C(C)c1cccc(C(C)(C)NC(=O)NC2CN3CCC2CC3)c1 (stereo not drawn) | . | . | . | / | / | / | / | /
CCCCOCCCn1c(N)c(C(=O)OCCOC)c2nc3ccccc3nc21 | / | . | . | . | . | -4 | 21 | .
CCCCc1nc(N2CCNCC2)c(C#N)c2c1CSC(C)(C)C2 | / | . | . | . | . | -9.8 | 61 | .
COc1cc2nc(CN3CC=C(c4ccccc4)CC3)[nH]c(=O)c2cc1OC | . | . | . | . | . | . | / | /
Cc1cccnc1NC1=NCC(C)S1 (stereo not drawn) | . | . | . | . | . | . | / | /
Cc1cnn(C2CCN(C)CC2)c1N | . | . | . | . | . | . | / | /
OC(Cc1ccccc1)(c1ccccc1)C1CN2CCC1CC2 (stereo not drawn) | / | . | . | . | . | -7.2 | 55 | .
CN1CCC(OC(=O)C2c3ccccc3Oc3ccccc32)CC1 | / | . | . | . | . | -14 | 25 | .
Cc1ccc(S(=O)(=O)NCC2CCC(C(=O)N3CCC4(CC3)OCCO4)CC2)cc1 (stereo not drawn) | . | . | . | . | . | . | / | /
COc1ccccc1N1CCN(Cc2cccc(OC)c2O)CC1 | . | . | . | / | . | . | / | /
O=C(COc1ccc(Cl)cc1)NC1CN2CCC1CC2 (stereo not drawn) | . | . | . | . | . | -16 | 398 | .
COC(=O)c1c(C)[nH]c(C(=O)C(Cc2ccccc2)N(C)C)c1C (stereo not drawn) | . | . | . | . | . | . | / | /
O=C(c1cc2ccccc2oc1=O)N1CCC2(CC1)OCCO2 | . | . | . | . | . | -3.7 | . | .
Cc1c(C(=O)N2CCC3(CC2)OCCO3)oc2ccccc12 | . | . | . | . | . | -2.3 | . | .
CC(C(=O)c1c[nH]c2ccccc12)N1CCc2ccccc2C1 (stereo not drawn) | . | . | . | . | . | . | / | /
O=C1C2CCCN2C(c2ccccc2)N1c1ccccn1 (stereo not drawn) | . | . | . | . | . | . | / | /
COc1cc(C2SCC(=O)Nc3c2c(=O)[nH]n3C2CCCCCC2)cc(OC)c1OC (stereo not drawn) | / | / | / | / | . | . | / | /
CCN1CCN(Cc2cc(Br)cc(OC)c2O)CC1 | . | . | . | . | . | -1.9 | 350 | .
O=C(O)c1cc2ccccc2oc1=O | . | . | . | . | . | . | / | /
CN(C)CCN=Cc1c(O)n(-c2cccc3ccccc23)c(=O)[nH]c1=O | . | . | . | . | . | . | / | /
Cc1ccc2nc(N3CCC(C(=O)N4CCC5(CC4)OCCO5)CC3)sc2c1 | . | . | . | . | . | -1 | 471 | .
